Source: the array DNA melting data of Ke et al. (doi:10.1101/2024.01.08.574731)

What was measured:
[1] = folding enthalpy; higher = less favourable; fluorescence melt of hairpins on a sequencing array, two-state fit; conditions: sodium 0.088 M
Outline: (§1)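 With Cy3 and quencher oligos annealed, library hairpins on a sequenced MiSeq flow cell were imaged for Cy3 fluorescence in 50 mM Na-HEPES pH 8.0, 25 mM NaCl, in 2.5 °C steps up to 60 °C. Melting temperature and folding enthalpy were derived from bootstrapped two-state fits of signals normalised to pre-quench Cy3 and to control constructs. Four replicates were combined by inverse variance, with fitted temperatures raised by 9.35 °C to match UV melts.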

[2] = melting temperature; fluorescence melt of hairpins on a sequencing array, two-state fit, raised by 9.35 °C to match UV melts; conditions: sodium 0.088 M
Outline: as §1

| Sequence | folding enthalpy [1] | Tm [2] |
| --- | --- | --- |
| GCACCCGAAAGGGTCTGC ((((((....)))..))) | -13.3 kcal/mol | 49.1 °C |
| GCCAGCGAAAGCTATGGC ((((((....)))..))) | -21.4 kcal/mol | 55.3 °C |
| GATCCAGCCTGGATC ((((((...)))))) | -34 kcal/mol | 52.2 °C |
| GTTGTCGAAAGACCGAAC ((((((....)))..))) | -11.3 kcal/mol | 28.8 °C |
| GATCGGAGTCCCGATC ((((((....)))))) | -33.8 kcal/mol | 55.3 °C |
| GTTACGCGAAAGCGCAAC (((.(((....))).))) | -19.4 kcal/mol | 49.3 °C |
| GTCTAGGCGAAAGCCGAC (((..(((....)))))) | -10.8 kcal/mol | 44.5 °C |
| CGTCTCGGAAACGAAACG (((.(((....))).))) | -32.4 kcal/mol | 38.5 °C |
| GAGCTGGGAAACTGGCTC ((((..(....)..)))) | -27.6 kcal/mol | 46.7 °C |
| GAGTCCGAAAGGAGACTC ((((((....)))..))) | -21.9 kcal/mol | 44.9 °C |
| GCCCCTCGAAAGAGCGGC (((.(((....))).))) | -33 kcal/mol | 49.8 °C |
| GATCGCCCTGCGATC ((((((...)))))) | -32 kcal/mol | 67.8 °C |
| GCTATTACGAAAGTAAGC (((..(((....)))))) | -13.6 kcal/mol | 30 °C |
| GGAGGTGGAAACACCTCC (((((((....))))))) | -40.8 kcal/mol | 68.6 °C |
| GAAGCACGAAAGTGTTTC (((.(((....))).))) | -35.2 kcal/mol | 51.1 °C |
| GGTTCCGAAAGGATCACC ((((((....)))..))) | -14.7 kcal/mol | 33.1 °C |
| GGAATGGGAAACCATTTC (.(((((....))))).) | -34.4 kcal/mol | 42.2 °C |
| GTTCACCGAAAGGTTAAC (((.(((....))).))) | -26.4 kcal/mol | 42.3 °C |
| GTTTCGCGAAAGCGTAAC (((.(((....))).))) | -21.9 kcal/mol | 48.6 °C |
| GGTTTCGAAAGAAAACC ((((((....))).))) | -25.7 kcal/mol | 46.4 °C |
| GATCGGACCACCGATC ((((((....)))))) | -37.2 kcal/mol | 56.9 °C |
| GCAGGAGGAAACTCTTGC (((.(((....))).))) | -34.8 kcal/mol | 46.7 °C |
| GATGGTGGAAACACCATC (((((((....))))))) | -39.4 kcal/mol | 65.1 °C |

| Sequence | folding enthalpy [1] | Tm [2] |
| --- | --- | --- |
| GACGGAGGAAACCCCGTC (((((.(....).))))) | -37.5 kcal/mol | 51.3 °C |
| GCGTCCGAAAGGAGTCGC ((((((....)))..))) | -22.9 kcal/mol | 49.5 °C |
| GCGATCTATCGC ((((....)))) | -31 kcal/mol | 55.5 °C |
| GATGTGGCGAAAGCCATC (((..(((....)))))) | -8.76 kcal/mol | 38.5 °C |
| GCTCCGCGAAAGCGTCGC ((..(((....)))..)) | -15.9 kcal/mol | 35.2 °C |
| TACTCGAAAGAGTA (((((....))))) | -18.1 kcal/mol | 47.1 °C |
| GTATGTCGAAAGACTTAC (((.(((....))).))) | -25.1 kcal/mol | 45.5 °C |
| GCATGTGGAAACACGTGC (((.(((....))).))) | -45.4 kcal/mol | 55.6 °C |
| GTTTGACCGAAAGGTAAC (((..(((....)))))) | -11.6 kcal/mol | 32.4 °C |
| GATCCTAACTAGGATC ((((((....)))))) | -36.2 kcal/mol | 53.3 °C |
| GCATAGGGAAACCTGTGC (((.(((....))).))) | -33.6 kcal/mol | 50.3 °C |
| GATATTGGAAACAGTATC ((((.((....)).)))) | -12.2 kcal/mol | 34.3 °C |
| GATCCAGCTTTGGATC ((((((....)))))) | -32.1 kcal/mol | 51.5 °C |
| GCCTACGAAAGTATCGGC ((((((....)))..))) | -24.7 kcal/mol | 40.6 °C |
| CGCCTCCGGAAACGGGCG (((..(((....)))))) | -25.6 kcal/mol | 48.1 °C |
| GCGAAGGGTCGC ((((....)))) | -12.1 kcal/mol | 48.2 °C |
| GGCTGGGGAAACCTAGCC ((((.((....)).)))) | -42.8 kcal/mol | 56.2 °C |
| GGCGCAGGAAACCGCGCC (((((.(....).))))) | -37.3 kcal/mol | 68.8 °C |
| GGCATCGGAAACGACGCC (((.(((....))).))) | -42.1 kcal/mol | 52.3 °C |
| GCTACCGAAAGGTTCAGC ((((((....)))..))) | -16.3 kcal/mol | 35.5 °C |
| GGAAACGGAAACGTTCCC ((.((((....)))).)) | -23.1 kcal/mol | 45.1 °C |
| GCCTCGGGAAACCGGGGC (((.(((....))).))) | -36.4 kcal/mol | 66.3 °C |
| GGTCCAGGAAACTGAACC (((.(((....))).))) | -34.6 kcal/mol | 40 °C |

| Sequence | folding enthalpy [1] | Tm [2] |
| --- | --- | --- |
| GCTTAGAAATAAGC (((((....))))) | -18 kcal/mol | 40.5 °C |
| GTGGCTGGAAACGGCTAC ((.((.(....).)).)) | -24.2 kcal/mol | 44 °C |
| GTGGTTGGAAACAGCTAC ((.(.((....)).).)) | -23.3 kcal/mol | 33.1 °C |
| GTAGTCGGAAACGACTGC (.(((((....))))).) | -29 kcal/mol | 53.7 °C |
| GAGGACGAAAGTCGTCTC ((((((....)))..))) | -28.6 kcal/mol | 52.2 °C |
| GATCGCTGAGGCGATC ((((((....)))))) | -38.1 kcal/mol | 68.5 °C |
| GCTGAGCGAAAGCGCTGC ((.(.((....)).).)) | -16.1 kcal/mol | 54.7 °C |
| GCAGCCGGAAACGGCTAC (.(((((....))))).) | -11.3 kcal/mol | 45.9 °C |
| GATCAGTAAGCTGATC ((((((....)))))) | -41.3 kcal/mol | 52.3 °C |
| GAGCACGAAAGTGGCTC ((((((....))).))) | -24.2 kcal/mol | 56.5 °C |
| GAGCAAGAAATTGCTC ((((((....)))))) | -29.8 kcal/mol | 54.8 °C |
| GTCGTTTCGAAAGAAGAC (((..(((....)))))) | -14 kcal/mol | 28.9 °C |
| GGTGTGGGAAACCACGCC ((.((((....)))).)) | -27.4 kcal/mol | 60.5 °C |
| GCTCACACGAAAGTGAGC (((..(((....)))))) | -32 kcal/mol | 60.5 °C |
| GCTAACGCGAAAGCGAGC (((..(((....)))))) | -15.2 kcal/mol | 45.2 °C |
| GTACTCCGAAAGGATAC (((.(((....)))))) | -21.6 kcal/mol | 36.9 °C |
| GTTAGCGAAAGCTCGAAC ((((((....)))..))) | -7.85 kcal/mol | 22.9 °C |
| GTCAGACGAAAGTCGGAC (((.(((....))).))) | -35.5 kcal/mol | 63.1 °C |
| GTGTAACGAAAGTTGCAC (((.(((....))).))) | -33 kcal/mol | 53.6 °C |
| GTGCTCCGAAAGGATCAC (((.(((....))).))) | -31.9 kcal/mol | 50.2 °C |
| GGGCACGGAAACGCGCCC ((((.((....)).)))) | -44 kcal/mol | 64.3 °C |
| GTTGTGGGAAACCACGAC ((.((((....)))).)) | -30.8 kcal/mol | 52.7 °C |
| CGAGGCGGAAACGCTTCG (((.(((....))).))) | -35.3 kcal/mol | 55.3 °C |

| Sequence | folding enthalpy [1] | Tm [2] |
| --- | --- | --- |
| GGATATGCGAAAGCATCC (((..(((....)))))) | -12.2 kcal/mol | 36.5 °C |
| GAGTATGGAAACATGCTC (((.(((....))).))) | -34.1 kcal/mol | 46.8 °C |
| GATCTCAATGGAGATC ((((((....)))))) | -40.6 kcal/mol | 51.5 °C |
| GTGCAACGAAAGTTCAC (((.(((....)))))) | -13.2 kcal/mol | 45.7 °C |
| GTTAGAGGAAACCCTAAC (((((.(....).))))) | -17.9 kcal/mol | 31.9 °C |
| GCTCGGCGAAAGCATAGC (((..((....))..))) | -12.3 kcal/mol | 44 °C |
| GGTAGGGGAAACCCTACC (((((((....))))))) | -44.1 kcal/mol | 64.6 °C |
| GTGGAGGGAAACTTCCGC (.(((.(....).))).) | -26.7 kcal/mol | 35.1 °C |
| GGCCAGGGAAACTTGGCC (((((.(....).))))) | -35.7 kcal/mol | 57 °C |
| GCTAATCCGAAAGGAAGC (((..(((....)))))) | -16.5 kcal/mol | 33.1 °C |
| GATCCTGGGGAGGATC ((((((....)))))) | -36.8 kcal/mol | 51 °C |
| GAATATGCGAAAGCATTC (((..(((....)))))) | -9.12 kcal/mol | 25 °C |
| GATCGTCGGACGATC ((((((...)))))) | -38.9 kcal/mol | 53.8 °C |
| GCGCTTGGAAACAAACGC (((.(((....))).))) | -34.1 kcal/mol | 48 °C |
| GTATTACGAAAGTATAC (((.(((....)))))) | -18.1 kcal/mol | 32.5 °C |
| GATCGTTTAACGATC ((((((...)))))) | -36.6 kcal/mol | 55.7 °C |
| GATCCAGTGGTGGATC ((((((....)))))) | -34.6 kcal/mol | 50.4 °C |
| GAGGAACCGAAAGGTCTC (((..(((....)))))) | -15.4 kcal/mol | 35.2 °C |
| GAGCGACGAAAGTCCTC (((.(((....)))))) | -17.1 kcal/mol | 48.3 °C |
| GGTGGATCGAAAGATACC (((..(((....)))))) | -18.4 kcal/mol | 35.6 °C |
| GATCCGACCTCGGATC ((((((....)))))) | -40.9 kcal/mol | 59.1 °C |
| GAGCACGAAAGTGACCTC ((((((....)))..))) | -15.1 kcal/mol | 39.6 °C |
| GCGGCAGCGAAAGCTCGC (((..(((....)))))) | -11.7 kcal/mol | 51.5 °C |
